One block for each molecule: values may come before it.
Legend:
Rattus norvegicus [1] = experiment: Drug level in F344 rat treated with 0.3 mg/kg, po CS-1036 administered as single dose assessed as ratio of molar based AUClast by LC-MS/MS method relative to CS-1036; format: ADME, organism-based; set-up: dose 0.3 mg/kg, route oral; settings: in vivo
Rattus norvegicus [2] = experiment: Drug level in F344 rat treated with 1 mg/kg, po CS-1036 administered as single dose assessed as ratio of molar based AUClast by LC-MS/MS method relative to CS-1036; format: ADME, organism-based; set-up: dose 1 mg/kg, route oral; settings: in vivo
Rattus norvegicus [3] = experiment: Drug level in F344 rat treated with 3 mg/kg, po CS-1036 administered as single dose assessed as ratio of molar based AUClast by LC-MS/MS method relative to CS-1036; format: ADME, organism-based; set-up: dose 3 mg/kg, route oral; settings: in vivo
Rattus norvegicus [4] = experiment: Drug level in F344 rat treated with 10 mg/kg, po CS-1036 administered as single dose assessed as ratio of molar based AUClast by LC-MS/MS method relative to CS-1036; format: ADME, organism-based; set-up: dose 10 mg/kg, route oral; settings: in vivo
Cynomolgus monkey [5] = experiment: Drug level in cynomolgus monkey treated with 1 mg/kg, po CS-1036 administered as single dose assessed as ratio of molar based AUClast by LC-MS/MS method relative to CS-1036; format: ADME, organism-based, Macaca fascicularis; set-up: dose 1 mg/kg, route oral; settings: in vivo
Cynomolgus monkey [6] = experiment: Drug level in cynomolgus monkey treated with 3 mg/kg, po CS-1036 administered as single dose assessed as ratio of molar based AUClast by LC-MS/MS method relative to CS-1036; format: ADME, organism-based, Macaca fascicularis; set-up: dose 3 mg/kg, route oral; settings: in vivo
Cynomolgus monkey [7] = experiment: Drug level in cynomolgus monkey treated with 10 mg/kg, po CS-1036 administered as single dose assessed as ratio of molar based AUClast by LC-MS/MS method relative to CS-1036; format: ADME, organism-based, Macaca fascicularis; set-up: dose 10 mg/kg, route oral; settings: in vivo
[8] = Drug excretion in urine of F344 rat treated with [14C]CS-1036 at 1 mg/kg, po administered as single dose after 24 hrs by scintillation counting method; format: ADME, organism-based; set-up: dose 1 mg/kg, route oral; settings: in vivo
Stomach = experiment: Drug distribution in stomach of F344 rat treated with [14C]CS-1036 at 1 mg/kg, po administered as single dose after 2 to 8 hrs by scintillation counting method; format: ADME, organism-based; set-up: dose 1 mg/kg, route oral; settings: in vivo
Intestine = experiment: Drug distribution in intestine of F344 rat treated with [14C]CS-1036 at 1 mg/kg, po administered as single dose after 2 to 8 hrs by scintillation counting method; format: ADME, organism-based; set-up: dose 1 mg/kg, route oral; settings: in vivo
[9] = Drug distribution in cecum of F344 rat treated with [14C]CS-1036 at 1 mg/kg, po administered as single dose by scintillation counting method; format: ADME, organism-based, Caecum; set-up: dose 1 mg/kg, route oral; settings: in vivo, TDE = time-dependent effect
Procedure, shortened: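 [14C]-labelled drug (1 mg/kg, 42.4 µCi/kg) was given orally to fasted F344 rats (148–168 g, n = 3). Contents of stomach, duodenum+jejunum, ileum and cecum were washed out with water at 0.5–8 h, homogenized, solubilized and counted by liquid scintillation. Results are % of dose, mean ± S.D.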

[10] = Drug distribution in cecum of F344 rat treated with [14C]CS-1036 at 1 mg/kg, po administered as single dose after 8 hrs by scintillation counting method; format: ADME, organism-based, Caecum; set-up: dose 1 mg/kg, route oral; settings: in vivo
Mus musculus = species: Mus musculus; experiment: Inhibition of glycogen phosphorylase in ob/ob mouse; format: functional, organism-based
[11] = Oral bioavailability in rat at 10 mg/kg; format: ADME, organism-based; settings: in vivo
[12] = Cmax in rat at 10 mg/kg, po; format: ADME, organism-based; set-up: dose 10 mg/kg, route oral; settings: in vivo
[13] = Drug level in urine of F344 rat treated with [14C]CS-1036 by LC-MS/MS method; format: ADME, tissue-based; settings: in vivo
[14] = Drug level in feces of F344 rat treated with [14C]CS-1036 by LC-MS/MS method; format: ADME, tissue-based; settings: in vivo
[15] = Drug level in anaerobic culture broth of F344 rat cecal content treated with [14C]CS-1036 at 63.5 uCi/ml after 24 hrs at 35 degC by LC-MS/MS method; format: ADME; settings: in vitro
[16] = Drug level in anaerobic culture broth of human feces derived anaerobic culture broth treated with [14C]CS-1036 at 63.5 uCi/ml after 24 hrs at 35 degC by LC-MS/MS method; format: ADME, tissue-based
[17] = Drug level in urine of po dosed F344 rat treated with [14C]CS-1036 by LC-MS/MS method; format: ADME, organism-based; settings: in vivo
Rattus norvegicus [18] = experiment: Drug level in F344 rat treated with 3 mg/kg, iv CS-1036 administered as single dose assessed as ratio of molar based AUClast by LC-MS/MS method relative to CS-1036; format: ADME, organism-based; set-up: dose 3 mg/kg, route intravenous; settings: in vivo
Rattus norvegicus [19] = experiment: Drug level in F344 rat treated with 10 mg/kg, iv CS-1036 administered as single dose assessed as ratio of molar based AUClast by LC-MS/MS method relative to CS-1036; format: ADME, organism-based; set-up: dose 10 mg/kg, route intravenous; settings: in vivo
[20] = Drug level in urine of po dosed monkey treated with [14C]CS-1036 by LC-MS/MS method; settings: cynomolgus monkey, in vivo
[21] = Drug excretion in urine of cynomolgus monkey treated with [14C]CS-1036 at 3 mg/kg, po administered as single dose after 48 hrs by scintillation counting method; settings: in vivo
[22] = Drug excretion in feces of cynomolgus monkey treated with [14C]CS-1036 at 3 mg/kg, po administered as single dose after 48 hrs by scintillation counting method; settings: in vivo
[23] = Drug level in anaerobic culture broth of monkey feces derived anaerobic culture broth treated with [14C]CS-1036 at 63.5 uCi/ml after 24 hrs at 35 degC by LC-MS/MS method; settings: cynomolgus monkey, in vivo
[24] = Drug metabolism in anaerobic culture broth of F344 rat cecal content assessed as N-acetyl [14C]CS-1036 formation at 63.5 uCi/ml after 24 hrs at 35 degC by LC-MS/MS method; format: ADME
[25] = Drug distribution in cecum of F344 rat treated with [14C]CS-1036 at 1 mg/kg, po administered as single dose after 6 to 8 hrs by scintillation counting method; format: ADME, organism-based, Caecum; set-up: dose 1 mg/kg, route oral; settings: in vivo

Drug uptake (Rattus norvegicus [1]): 22.1%
Drug uptake (Rattus norvegicus [2]): 73.4%
Drug uptake (Rattus norvegicus [3]): 49.9%
Drug uptake (Rattus norvegicus [4]): 32.2%
Drug uptake (Cynomolgus monkey [5]): 60.8%
Drug uptake (Cynomolgus monkey [6]): 83.5%
Drug uptake (Cynomolgus monkey [7]): 62.5%
Drug excretion [8]: 5.3%
Drug uptake (Stomach): < 1%
Drug uptake (Intestine): < 1%
Drug uptake [9]: tde
Drug uptake [10]: 7.1%
Ki (Mus musculus): 0.392 µM
bioavailability [11]: 89%
Cmax [12]: < 0.3 µM
Drug metabolism [13]: metabolite_detected
Drug metabolism [14]: metabolite_detected
Drug metabolism [15]: metabolite_detected
Drug metabolism [16]: metabolite_detected
Drug metabolism [17]: metabolite_detected
Drug uptake (Rattus norvegicus [18]): 0.00672%
Drug uptake (Rattus norvegicus [19]): 0.0172%
Drug metabolism [20]: metabolite_detected
Drug excretion [21]: 2.2%
Drug excretion [22]: 9.7%
Drug metabolism [23]: metabolite_detected
Compound: OC[C@H]1NC[C@@H](O)[C@@H]1O

Drug metabolism [15]: metabolite_detected
Drug metabolism [24]: metabolite_detected
Compound: CC(=O)N1C[C@@H](O)[C@H](O[C@H]2O[C@H](CO)[C@@H](O[C@@H]3O[C@H](C)[C@@H](O)[C@H](O)[C@H]3O)[C@H](O)[C@H]2O)[C@H]1CO

Drug metabolism (Stomach): metabolite_not_detected
Drug metabolism (Intestine): metabolite_not_detected
Drug uptake [25]: 1.7%
Drug metabolism [14]: metabolite_detected
Drug metabolism [15]: metabolite_detected
Drug metabolism [16]: metabolite_detected
Drug excretion [22]: 17.8%
Drug metabolism [23]: metabolite_detected
Compound: CC(=O)N1C[C@@H](O)[C@H](O)[C@H]1CO

Source: ChEMBL document CHEMBL3526127, “Absorption, elimination, and metabolism of CS-1036, a novel α-amylase inhibitor in rats and monkeys, and the relationship between gastrointestinal distribution and suppression of glucose absorption” (Drug Metab Dispos, 2013)
